# Test results reported in ChEMBL document CHEMBL4270612, “Discovery of dual GyrB/ParE inhibitors active against Gram-negative bacteria” (Eur J Med Chem, 2018).
# Experiments:
# Pseudomonas aeruginosa [1] = test: Antibacterial activity against Pseudomonas aeruginosa PAO1 after 24 hrs by broth microdilution method; type: functional; settings: PAO1, 24 h
# In short: (§1)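 Broth microdilution per CLSI. Bacterial suspension adjusted to 1×10^6 CFU/mL in cation-adjusted Mueller–Hinton broth and mixed 1:1 with 2-fold serial compound dilutions. Final DMSO 2.5% v/v. Plates incubated at 35 °C with shaking at 140 rpm for 24 h.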
# Pseudomonas aeruginosa [2] = test: Antibacterial activity against Pseudomonas aeruginosa harboring MexABCDXY deletion mutant after 24 hrs by broth microdilution method; type: functional
# In short: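 Broth microdilution per CLSI. Bacterial suspensions adjusted to 1×10^6 CFU/mL in cation-adjusted Mueller–Hinton broth, mixed 1:1 with 2-fold serial compound dilutions (final DMSO 2.5% v/v). Incubation 35 °C, 140 rpm, 24 h.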
# [3] = target: DNA topoisomerase 4 subunit B (Escherichia coli K-12, UniProt P20083); test: Inhibition of Escherichia coli ParE
# DNA topoisomerase 4 subunit B, sequence (P20083 whole entry): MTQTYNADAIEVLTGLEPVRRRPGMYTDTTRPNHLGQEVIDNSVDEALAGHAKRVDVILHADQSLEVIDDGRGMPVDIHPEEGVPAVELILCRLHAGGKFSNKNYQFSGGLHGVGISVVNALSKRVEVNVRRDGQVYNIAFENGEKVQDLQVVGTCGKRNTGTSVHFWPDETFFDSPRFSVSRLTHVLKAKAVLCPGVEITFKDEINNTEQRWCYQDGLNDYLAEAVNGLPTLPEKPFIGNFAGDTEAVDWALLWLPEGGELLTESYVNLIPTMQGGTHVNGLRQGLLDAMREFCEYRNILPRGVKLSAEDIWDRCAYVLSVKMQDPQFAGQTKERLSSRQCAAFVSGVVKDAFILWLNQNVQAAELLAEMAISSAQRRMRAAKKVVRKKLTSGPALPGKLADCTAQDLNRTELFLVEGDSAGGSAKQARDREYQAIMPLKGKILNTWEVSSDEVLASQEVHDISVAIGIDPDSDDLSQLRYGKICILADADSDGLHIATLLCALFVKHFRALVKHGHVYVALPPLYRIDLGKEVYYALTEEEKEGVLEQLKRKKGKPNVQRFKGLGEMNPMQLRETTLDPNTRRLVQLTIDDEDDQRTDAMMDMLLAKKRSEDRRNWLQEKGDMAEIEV
# Escherichia coli [4] = test: Antibacterial activity against tolC deficient Escherichia coli after 24 hrs by broth microdilution method; type: functional
# In short: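 Broth microdilution per CLSI guidelines. Inoculum adjusted to 1×10^6 CFU/mL in cation-adjusted Mueller–Hinton broth, added 1:1 to 2-fold serial compound dilutions; final DMSO 2.5% v/v. Plates incubated 35 °C, 140 rpm, 24 h.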
# [5] = Growth inhibition of human A549 cells; type: cell-based
# Escherichia coli [6] = test: Antibacterial activity against Escherichia coli after 24 hrs by broth microdilution method; type: functional; in short: as §1
# [7] = Dissociation constant, pKa of compound by pH metric method; type: physicochemical
# In short: (§2)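 Potentiometric (pH-metric) titration on an automated titrator, Gold Standard pH metric assay, run in triplicate.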
# DNA gyrase subunit B = DNA gyrase subunit B (Escherichia coli, UniProt P0AES6); test: Inhibition of Escherichia coli GyrB (1 to 220 residues) expressed in Escherichia coli BL21(DE3)
# [8] = Dissociation constant, acidic pKa of compound by pH metric method; type: physicochemical; in short: as §2
# [9] = Dissociation constant, basic pKa of compound by pH metric method; type: physicochemical; in short: as §2
# Acinetobacter baumannii [10] = test: Antibacterial activity against Acinetobacter baumannii ARC3882 after 24 hrs by broth microdilution method; type: functional; settings: ARC3882, 24 h; in short: as §1
# Pseudomonas aeruginosa [11] = test: Antibacterial activity against Pseudomonas aeruginosa ARC3729 after 24 hrs by broth microdilution method; type: functional; settings: ARC3729, 24 h; in short: as §1
# Acinetobacter baumannii [12] = test: Antibacterial activity against Acinetobacter baumannii ARC3513 after 24 hrs by broth microdilution method; type: functional; settings: ARC3513, 24 h; in short: as §1
# Pseudomonas aeruginosa [13] = test: Antibacterial activity against Pseudomonas aeruginosa ARC3606 after 24 hrs by broth microdilution method; type: functional; settings: ARC3606, 24 h; in short: as §1
# Acinetobacter baumannii [14] = test: Antibacterial activity against Acinetobacter baumannii ARC3658 after 24 hrs by broth microdilution method; type: functional; settings: ARC3658, 24 h; in short: as §1
# Acinetobacter baumannii [15] = test: Antibacterial activity against Acinetobacter baumannii ARC3489 after 24 hrs by broth microdilution method; type: functional; settings: ARC3489, 24 h; in short: as §1
# Acinetobacter baumannii [16] = test: Antibacterial activity against Acinetobacter baumannii ARC3515 after 24 hrs by broth microdilution method; type: functional; settings: ARC3515, 24 h; in short: as §1
# Acinetobacter baumannii [17] = test: Antibacterial activity against Acinetobacter baumannii ARC2782 after 24 hrs by broth microdilution method; type: functional; settings: ARC2782, 24 h; in short: as §1
# Pseudomonas aeruginosa [18] = test: Antibacterial activity against Pseudomonas aeruginosa ARC3509 after 24 hrs by broth microdilution method; type: functional; settings: ARC3509, 24 h; in short: as §1
# Pseudomonas aeruginosa [19] = test: Antibacterial activity against Pseudomonas aeruginosa ARC3612 after 24 hrs by broth microdilution method; type: functional; settings: ARC3612, 24 h; in short: as §1
# Acinetobacter baumannii [20] = test: Antibacterial activity against Acinetobacter baumannii ARC3657 after 24 hrs by broth microdilution method; type: functional; settings: ARC3657, 24 h; in short: as §1
# Acinetobacter baumannii [21] = test: Antibacterial activity against Acinetobacter baumannii ARC3659 after 24 hrs by broth microdilution method; type: functional; settings: ARC3659, 24 h; in short: as §1
# Pseudomonas aeruginosa [22] = test: Antibacterial activity against Pseudomonas aeruginosa ARC3611 after 24 hrs by broth microdilution method; type: functional; settings: ARC3611, 24 h; in short: as §1
# Acinetobacter baumannii [23] = test: Antibacterial activity against Acinetobacter baumannii ARC3493 after 24 hrs by broth microdilution method; type: functional; settings: ARC3493, 24 h; in short: as §1
# Acinetobacter baumannii [24] = test: Antibacterial activity against Acinetobacter baumannii ARC2674 after 24 hrs by broth microdilution method; type: functional; settings: ARC2674, 24 h; in short: as §1
# Pseudomonas aeruginosa [25] = test: Antibacterial activity against Pseudomonas aeruginosa ARC3607 after 24 hrs by broth microdilution method; type: functional; settings: ARC3607, 24 h; in short: as §1
# Pseudomonas aeruginosa [26] = test: Antibacterial activity against Pseudomonas aeruginosa ARC3504 after 24 hrs by broth microdilution method; type: functional; settings: ARC3504, 24 h; in short: as §1
# Acinetobacter baumannii [27] = test: Antibacterial activity against Acinetobacter baumannii ARC2779 after 24 hrs by broth microdilution method; type: functional; settings: ARC2779, 24 h; in short: as §1
# Pseudomonas aeruginosa [28] = test: Antibacterial activity against Pseudomonas aeruginosa ARC3506 after 24 hrs by broth microdilution method; type: functional; settings: ARC3506, 24 h; in short: as §1
# Pseudomonas aeruginosa [29] = test: Antibacterial activity against Pseudomonas aeruginosa ARC3505 after 24 hrs by broth microdilution method; type: functional; settings: ARC3505, 24 h; in short: as §1
# Pseudomonas aeruginosa [30] = test: Antibacterial activity against Pseudomonas aeruginosa ARC3916 after 24 hrs by broth microdilution method; type: functional; settings: ARC3916, 24 h; in short: as §1
# Acinetobacter baumannii [31] = test: Antibacterial activity against Acinetobacter baumannii ARC3486 after 24 hrs by broth microdilution method; type: functional; settings: ARC3486, 24 h; in short: as §1
# Pseudomonas aeruginosa [32] = test: Antibacterial activity against Pseudomonas aeruginosa ARC003 after 24 hrs by broth microdilution method; type: functional; settings: ARC003, 24 h; in short: as §1
# Acinetobacter baumannii [33] = test: Antibacterial activity against Acinetobacter baumannii ARC3495 after 24 hrs by broth microdilution method; type: functional; settings: ARC3495, 24 h; in short: as §1
# Acinetobacter baumannii [34] = test: Antibacterial activity against Acinetobacter baumannii ARC3485 after 24 hrs by broth microdilution method; type: functional; settings: ARC3485, 24 h; in short: as §1
# Pseudomonas aeruginosa [35] = test: Antibacterial activity against Pseudomonas aeruginosa ARC4060 after 24 hrs by broth microdilution method; type: functional; settings: ARC4060, 24 h; in short: as §1
# Acinetobacter baumannii [36] = test: Antibacterial activity against Acinetobacter baumannii ARC2728 after 24 hrs by broth microdilution method; type: functional; settings: ARC2728, 24 h; in short: as §1
compound,measurement,setting,value
CCNC(=O)Nc1cc(-c2nc(C(F)(F)F)cs2)c(-c2cc3ncccc3nc2N2CCN(C)CC2)cn1,MIC,Pseudomonas aeruginosa [1],> 100 µg/mL
same,MIC,Pseudomonas aeruginosa [2],1.08 µg/mL
same,IC50,[3],400 nM
same,MIC,Escherichia coli [4],1.08 µg/mL
same,GI50,[5],> 50000 nM
same,MIC,Escherichia coli [6],16.8 µg/mL
same,pKa,[7],7.4
same,IC50,DNA gyrase subunit B,3 nM
CCNC(=O)Nc1cc(-c2nc(C(F)(F)F)cs2)c(-c2cc(C(=O)NS(C)(=O)=O)cnc2N2C3CCC2CN(C)C3)cn1,MIC,Pseudomonas aeruginosa [1],> 50 µg/mL
same,MIC,Pseudomonas aeruginosa [2],> 50 µg/mL
same,IC50,[3],9 nM
same,MIC,Escherichia coli [4],> 50 µg/mL
same,pKa,[8],3.2
same,MIC,Escherichia coli [6],> 50 µg/mL
same,pKa,[9],7.6
same,IC50,DNA gyrase subunit B,8 nM
CCNC(=O)Nc1cc(-c2nc(C(F)(F)F)cs2)c(-c2cc3ncccc3nc2N2CCC(N)CC2)cn1,MIC,Pseudomonas aeruginosa [1],67.8 µg/mL
same,MIC,Pseudomonas aeruginosa [2],0.54 µg/mL
same,IC50,[3],49 nM
same,MIC,Escherichia coli [4],0.54 µg/mL
same,GI50,[5],> 50000 nM
same,MIC,Escherichia coli [6],16.8 µg/mL
same,pKa,[7],9.3
same,IC50,DNA gyrase subunit B,6 nM
CCNC(=O)Nc1cc(-c2nc(C(F)(F)F)cs2)c(-c2cc3ncccc3nc2N2[C@@H]3CC[C@H]2C[C@@H](N)C3)cn1,MIC,Pseudomonas aeruginosa [1],35.5 µg/mL
same,MIC,Pseudomonas aeruginosa [2],0.56 µg/mL
same,IC50,[3],24 nM
same,MIC,Escherichia coli [4],0.56 µg/mL
same,GI50,[5],> 40000 nM
same,MIC,Escherichia coli [6],4.54 µg/mL
same,pKa,[7],9.2
same,IC50,DNA gyrase subunit B,3 nM
CCNC(=O)Nc1cc(-c2nc(C(F)(F)F)cs2)c(-c2cc(C(=O)O)cnc2N2C3CCC2CN(C)C3)cn1,MIC,Pseudomonas aeruginosa [1],9 µg/mL
same,MIC,Pseudomonas aeruginosa [2],4.48 µg/mL
same,IC50,[3],8 nM
same,MIC,Escherichia coli [4],1.12 µg/mL
same,pKa,[8],3.5
same,GI50,[5],> 50000 nM
same,MIC,Escherichia coli [6],9 µg/mL
same,pKa,[9],7.4
same,IC50,DNA gyrase subunit B,6 nM
CCNC(=O)Nc1cc(-c2nc(C(F)(F)F)cs2)c(-c2cc(-c3nnn[nH]3)cnc2N2C3CCC2CN(C)C3)cn1,MIC,Pseudomonas aeruginosa [1],> 50 µg/mL
same,MIC,Pseudomonas aeruginosa [2],> 50 µg/mL
same,IC50,[3],4 nM
same,MIC,Escherichia coli [4],36 µg/mL
same,pKa,[8],3.6
same,MIC,Escherichia coli [6],> 50 µg/mL
same,pKa,[9],7.8
same,IC50,DNA gyrase subunit B,9 nM
C[C@@H](O)[C@H]1C(=O)N2C(C(=O)O)=C(S[C@@H]3CN[C@H](C(=O)N(C)C)C3)[C@H](C)[C@H]12 [MEROPENEM],MIC,Acinetobacter baumannii [10],> 64 µg/mL
same,MIC,Pseudomonas aeruginosa [11],32 µg/mL
same,MIC,Acinetobacter baumannii [12],32 µg/mL
same,MIC,Pseudomonas aeruginosa [13],4 µg/mL
same,MIC,Acinetobacter baumannii [14],32 µg/mL
same,MIC,Acinetobacter baumannii [15],4 µg/mL
same,MIC,Acinetobacter baumannii [16],4 µg/mL
same,MIC,Acinetobacter baumannii [17],16 µg/mL
same,MIC,Pseudomonas aeruginosa [18],16 µg/mL
same,MIC,Pseudomonas aeruginosa [19],32 µg/mL
same,MIC,Acinetobacter baumannii [20],1 µg/mL
same,MIC,Acinetobacter baumannii [21],16 µg/mL
same,MIC,Pseudomonas aeruginosa [22],4 µg/mL
same,MIC,Acinetobacter baumannii [23],> 64 µg/mL
same,MIC,Acinetobacter baumannii [24],16 µg/mL
same,MIC,Pseudomonas aeruginosa [25],8 µg/mL
same,MIC,Pseudomonas aeruginosa [26],4 µg/mL
same,MIC,Acinetobacter baumannii [27],16 µg/mL
same,MIC,Pseudomonas aeruginosa [28],8 µg/mL
same,MIC,Pseudomonas aeruginosa [29],2 µg/mL
same,MIC,Pseudomonas aeruginosa [30],32 µg/mL
same,MIC,Acinetobacter baumannii [31],> 64 µg/mL
same,MIC,Pseudomonas aeruginosa [32],0.25 µg/mL
same,MIC,Acinetobacter baumannii [33],> 64 µg/mL
same,MIC,Acinetobacter baumannii [34],32 µg/mL
same,MIC,Pseudomonas aeruginosa [35],16 µg/mL
same,MIC,Acinetobacter baumannii [36],0.25 µg/mL
CCNC(=O)Nc1cc(-c2nc(C(F)(F)F)cs2)c(-c2cc(-c3n[nH]c(=O)o3)cnc2N2CCC(N)CC2)cn1,MIC,Pseudomonas aeruginosa [1],> 50 µg/mL
same,MIC,Pseudomonas aeruginosa [2],1.15 µg/mL
same,IC50,[3],23 nM
same,MIC,Escherichia coli [4],9.2 µg/mL
same,pKa,[8],6.8
same,MIC,Escherichia coli [6],> 50 µg/mL
same,pKa,[9],9.5
same,IC50,DNA gyrase subunit B,2 nM
